# Source: ChEMBL document CHEMBL1144297, “Design and synthesis of macrocycles active against vancomycin-resistant enterococci (VRE): the interplay between d-Ala-d-Lac binding and hydrophobic effect” (2005)
# Starred links: 1 amine or outer side, 2 acyl side, 3 side chain; linkers in the order of their positions; H or OH if unused. Positions of bridges follow the written chain, without caps; N, C: chain ends. Non-standard residues stand in square brackets, D forms with d. Residues, ends and D or L forms follow the SMILES beside them. *: point of attachment. X1 = O=C1C[C@@H](C(=O)[*:2])N([*:1])C[C@H]1CS[C@@H]1CN2CCC1CC2; NMePhe(4-NMe2) = CN[C@@H](Cc1ccc(N(C)C)cc1)C(=O)O; Picolinoyl(3-OH) = O=C(c1ncccc1O)*; Phg = N[C@H](C(=O)O)c1ccccc1; dAbu = CC[C@@H](N)C(=O)O
# What was measured:
# Enterococcus faecalis [1] = experiment: Minimum inhibitory concentration against vancomycin resistant Enterococci faecalis L560 strain was determined; type: functional
# In short: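 Standard microdilution MIC assay against strain L560, which forms an isogenic pair with L559.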
# Enterococcus faecalis [2] = experiment: Minimum inhibitory concentration against vancomycin sensitive Enterococci faecalis L559 strain was determined; type: functional
# In short: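 Standard microdilution MIC assay against strain L559, isogenic with L560.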
# Enterococcus faecium [3] = experiment: Minimum inhibitory concentration against vancomycin sensitive Enterococci faecium L568 strain was determined; type: functional
# In short: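 Standard microdilution assay giving the minimum inhibitory concentration. The test organism is strain L568, which is isogenic with L569.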
# Staphylococcus aureus = experiment: Minimum inhibitory concentration against Staphylococcus aureus L613 strain was determined
# Enterococcus faecium [4] = experiment: Minimum inhibitory concentration against vancomycin resistant Enterococci faecium L2215 strain was determined; type: functional
# In short: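 Standard microdilution MIC assay against strain L2215, a Van-A clinical isolate.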
# [5] = Enterococcus faecalis, read-out: MIC
# [6] = Enterococcus faecium, read-out: MIC
SMILES,MIC (Enterococcus faecalis [1]; [5]) [µg/mL],MIC (Enterococcus faecalis [2]; [5]) [µg/mL],MIC (Enterococcus faecium [3]; [6]) [µg/mL],MIC (Staphylococcus aureus) [µg/mL],MIC (Enterococcus faecium [4]; [6]) [µg/mL],MIC (Enterococcus faecalis [1]) [µg/mL],MIC (Enterococcus faecalis [2]) [µg/mL],MIC (Enterococcus faecium [4]) [µg/mL],MIC (Enterococcus faecium [3]) [µg/mL]
COC(=O)[C@H](N)C1NC(=O)[C@H](Cc2ccccc2)NC(=O)[C@H](NC(=O)[C@H](N)CC(C)C)Cc2ccc(c([N+](=O)[O-])c2)Oc2cc1cc(O)c2OC.Cl (some centres not stated),512,512,> 1020,> 1020,,,,,
CCN(CC)CCS(=O)(=O)[C@@H]1CCN2C(=O)c3coc(n3)CC(=O)C[C@H](O)/C=C(C)/C=C/CNC(=O)/C=C/[C@@H](C)[C@@H](C(C)C)OC(=O)[C@@H]12.CC[C@H]1NC(=O)[C@@H](NC(=O)c2ncccc2O)[C@@H](C)OC(=O)[C@H](c2ccccc2)NC(=O)[C@@H]2CC(=O)[C@H](CS[C@@H]3CN4CCC3CC4)CN2C(=O)[C@H](Cc2ccc(N(C)C)cc2)N(C)C(=O)[C@@H]2CCCN2C1=O [QUINUPRISTIN/DALFOPRISTIN] ({Picolinoyl(3-OH)}-T[dAbu]P[NMePhe(4-NMe2)][X1][Phg]; ester 1-C),8,4,4,1,4,,,,
CCCCCCCCCCCC(=O)NC1C(Oc2cc3cc(c2OC)Oc2ccc(cc2[N+](=O)[O-])C[C@@H](NC(=O)[C@H](N)CC(C)C)C(=O)N[C@@H](Cc2ccccc2)C(=O)NC3[C@@H](NC(C)=O)C(=O)O)OC(O)C(O)C1O.Cl (some centres not stated),64,64,> 1020,> 1020,1020,,,,
CCCCCCCCCCCC(=O)N[C@@H](C(=O)O)C1NC(=O)[C@H](Cc2ccccc2)NC(=O)[C@H](NC(=O)[C@H](N)CC(C)C)Cc2ccc(c([N+](=O)[O-])c2)Oc2cc1cc(OCc1ccccc1)c2OC.Cl (some centres not stated),4,8,256,128,16,,,,
CN[C@H](CC(C)C)C(=O)N[C@H]1C(=O)N[C@@H](CC(N)=O)C(=O)N[C@H]2C(=O)N[C@H]3C(=O)N[C@H](C(=O)N[C@H](C(=O)O)c4cc(O)cc(O)c4-c4cc3ccc4O)[C@H](O)c3ccc(c(Cl)c3)Oc3cc2cc(c3O[C@@H]2O[C@H](CO)[C@@H](O)[C@H](O)[C@H]2O[C@H]2C[C@](C)(N)[C@H](O)[C@H](C)O2)Oc2ccc(cc2Cl)[C@H]1O [VANCOMYCIN],> 128,1,,,> 128,,,,
COc1c(O)cc2cc1Oc1ccc(cc1[N+](=O)[O-])C[C@@H](NC(=O)[C@H](N)CC(C)C)C(=O)N[C@@H](Cc1ccccc1)C(=O)NC2[C@@H](NC(C)=O)C(=O)O.Cl (some centres not stated),,> 1020,> 1020,> 1020,,,,,
CCCCCCCCCCCC(=O)N[C@@H](C(=O)O)C1NC(=O)[C@H](Cc2ccccc2)NC(=O)[C@H](NC(=O)[C@H](N)CC(C)C)Cc2ccc(cc2)Oc2cc1cc(O)c2OC.Cl (some centres not stated),128,128,> 128,> 128,,,,,
CCCCCCCCCCCNC(=O)N[C@@H](C(=O)O)C1NC(=O)[C@H](Cc2ccccc2)NC(=O)[C@H](N)Cc2ccc(c([N+](=O)[O-])c2)Oc2cc1cc(O)c2OC.Cl (some centres not stated),> 128,128,128,> 128,> 128,,,,
CCCCCCCCCCCC(=O)N[C@@H](C(=O)O)C1NC(=O)[C@H](Cc2ccccc2)NC(=O)[C@H](NC(=O)[C@H](N)CC(C)C)Cc2ccc(c([N+](=O)[O-])c2)Oc2cc1cc(O)c2OC.Cl (stereo in doubt; 2d),4,4,128,64,8,,,,
CCCCCCCCCCCC(=O)N[C@@H](C(=O)O)C1NC(=O)[C@H](Cc2ccccc2)NC(=O)[C@H](NC(=O)[C@H](N)CC(C)C)Cc2ccc(c([N+](=O)[O-])c2)Oc2cc1cc(O)c2OC.Cl (stereo in doubt; 2e),,,,,,8,8,16,>128
COC(=O)[C@@H](C1NC(=O)[C@H](Cc2ccccc2)NC(=O)[C@H](NC(=O)[C@H](N)CC(C)C)Cc2ccc(c([N+](=O)[O-])c2)Oc2cc1cc(OC)c2OC)N(C)C.Cl (some centres not stated),128,128,> 128,> 128,,,,,
CCCCCCCCCCCNC(=O)N[C@@H](C(=O)O)C1NC(=O)[C@H](Cc2ccccc2)NC(=O)[C@H](NC(=O)[C@H](N)CC(C)C)Cc2ccc(c([N+](=O)[O-])c2)Oc2cc1cc(OC1OC(O)C(O)C(O)C1NC(=O)CCCCCCCCCCC)c2OC.Cl (some centres not stated),8,8,256,> 256,32,,,,
CC(=O)N[C@@H]1[C@H](Oc2c3cc4cc2Oc2ccc(cc2Cl)[C@@H](O[C@@H]2O[C@@H](CO)[C@@H](O)[C@H](O)[C@@H]2NC(C)=O)[C@@H]2NC(=O)[C@H](NC(=O)[C@@H]4NC(=O)[C@H]4NC(=O)[C@@H](Cc5ccc(c(Cl)c5)O3)NC(=O)[C@H](N)c3ccc(O)c(c3)Oc3cc(O)cc4c3)c3ccc(O)c(c3)-c3c(O[C@H]4O[C@H](CO)[C@@H](O)[C@@H](O)[C@@H]4O)cc(O)cc3[C@@H](C(=O)O)NC2=O)O[C@@H](CO)[C@@H](O)[C@@H]1O,64,0.125,0.5,1,> 128,,,,
